Assay results taken from ChEMBL document CHEMBL4706650, “Discovery of a Novel and Brain-Penetrant O-GlcNAcase Inhibitor via Virtual Screening, Structure-Based Analysis, and Rational Lead Optimization” (J Med Chem, 2021).
Each block holds one molecule with its values, some of them ahead of it. Calls of active or inactive are those of the source. No cut-off for these calls is given here.

Legend:
Protein O-GlcNAcase [1] = molecular target: T1, Protein O-GlcNAcase (Homo sapiens, UniProt O60502); assay: Inhibition of full-length human OGA expressed in Expi293 (HEK293) cells using 4-methylumbelliferyl-N-acetyl-beta-D-glucosaminide dihydrate as fluorogenic substrate preincubated with enzyme followed by substrate addition and measured every 5 mins for 60 mins by fluorescence based analysis
T1 sequence (O60502 whole entry): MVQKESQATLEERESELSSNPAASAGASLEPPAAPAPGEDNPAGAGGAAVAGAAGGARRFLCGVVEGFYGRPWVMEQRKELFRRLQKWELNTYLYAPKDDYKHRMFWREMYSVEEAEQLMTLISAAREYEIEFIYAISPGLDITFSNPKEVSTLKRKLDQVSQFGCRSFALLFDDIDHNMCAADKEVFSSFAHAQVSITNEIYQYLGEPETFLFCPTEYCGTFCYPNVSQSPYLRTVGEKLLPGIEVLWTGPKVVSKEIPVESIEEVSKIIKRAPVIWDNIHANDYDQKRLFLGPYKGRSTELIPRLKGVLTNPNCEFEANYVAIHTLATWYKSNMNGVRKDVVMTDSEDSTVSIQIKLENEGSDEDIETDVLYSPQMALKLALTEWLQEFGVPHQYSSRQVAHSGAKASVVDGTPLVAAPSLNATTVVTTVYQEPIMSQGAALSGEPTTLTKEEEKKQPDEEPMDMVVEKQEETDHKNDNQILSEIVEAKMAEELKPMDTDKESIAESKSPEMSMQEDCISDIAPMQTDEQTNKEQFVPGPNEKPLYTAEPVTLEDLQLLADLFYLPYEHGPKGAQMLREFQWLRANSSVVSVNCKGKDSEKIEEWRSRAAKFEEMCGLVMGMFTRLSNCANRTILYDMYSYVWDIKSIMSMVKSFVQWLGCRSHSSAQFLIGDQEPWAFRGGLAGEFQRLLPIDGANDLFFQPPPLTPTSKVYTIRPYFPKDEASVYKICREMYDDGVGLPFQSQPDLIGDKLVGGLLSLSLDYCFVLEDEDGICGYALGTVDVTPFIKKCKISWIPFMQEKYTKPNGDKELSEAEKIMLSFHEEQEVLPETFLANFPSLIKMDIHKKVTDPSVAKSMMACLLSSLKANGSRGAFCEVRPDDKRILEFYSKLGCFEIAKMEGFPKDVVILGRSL
In short: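 Human OGA, FLAG-tagged full length from transfected Expi293 cells, purified by anti-FLAG agarose and gel filtration, 1 nM. Buffer 50 mM NaH2PO4, 100 mM NaCl, 0.01% BSA, 0.01% Tween 20, 1 mM DTT, pH 7.4; 2 mM substrate added to start after compound, RT. Ex 355/em 460 nm; 0% control enzyme+DMSO, 100% no enzyme; IC50 by variable-slope sigmoidal fit.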

[2] = molecular target: T2, Protein O-GlcNAcase (Homo sapiens) (UniProt O60502); assay: Inhibition of full-length human OGA expressed in Expi293 (HEK293) cells using 4-methylumbelliferyl-N-acetyl-beta-D-glucosaminide dihydrate as fluorogenic substrate at 10 uM preincubated with enzyme followed by substrate addition and measured every 5 mins for 60 mins by fluorescence based analysis
T2 sequence (whole entry): T1 sequence (O60502 whole entry)

Homo sapiens = species: Homo sapiens; assay: Inhibition of human placental beta-hexosaminidase using 4-methylumbelliferyl-N-acetyl-beta-D-glucosaminide dihydrate as fluorogenic substrate at 10 uM preincubated with enzyme followed by substrate addition and measured every 5 mins for 60 mins by fluorescence based analysis; format: tissue-based; conditions: Placenta
[3] = molecular target: T2, Protein O-GlcNAcase (Homo sapiens); assay: Competitive inhibition of full-length human OGA expressed in Expi293 (HEK293) cells assessed as increase in Km of substrate using varying concentrations of 4-methylumbelliferyl-N-acetyl-beta-D-glucosaminide dihydrate as fluorogenic substrate at 0.48 to 60 nM measured for 60 mins by fluorescence based analysis; conditions: dose 0.48-60 nM
In short: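 Full-length human OGA (FLAG-purified, gel filtration) at 1 nM final, in 50 mM NaH2PO4, 100 mM NaCl, 0.01% BSA, 0.01% Tween 20, 1 mM DTT, pH 7.4. Substrate serially diluted 2-fold from 2 mM at several inhibitor levels. Fluorescence read over 60 min (ex 355/em 460 nm); Vmax and Km from Michaelis–Menten nonlinear fit.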

Protein O-GlcNAcase [4] = molecular target: T1, Protein O-GlcNAcase; assay: Inhibition of OGA in human SH-SY5Y cells assessed as increase in O-GIcNAcylated protein levels incubated for 48 hrs by in-cell Western assay; format: cell-based
In short: (§1)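 SH-SY5Y cells seeded ~1.8 × 10⁴/well on poly-D-lysine, compound for 48 h at 37 °C. Methanol fixation, 0.1% Triton X-100 permeabilization, blocking, then Alexa Fluor 700-labelled anti-O-GlcNAc RL2 (1:500, 60 min RT). Infrared imaging of integrated fluorescence, normalized to DMSO (100%) and medium (0%); EC50 as curve inflection point, Emax as maximal % increase.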

[5] = molecular target: T2, Protein O-GlcNAcase (Homo sapiens); assay: Inhibition of OGA in human SH-SY5Y cells assessed as increase in O-GIcNAcylated protein levels incubated for 48 hrs by in-cell Western assay relative to control; format: cell-based; in short: as §1
[6] = Inhibition of human placental beta-hexosaminidase using 4-methylumbelliferyl-N-acetyl-beta-D-glucosaminide dihydrate as fluorogenic substrate preincubated with enzyme followed by substrate addition and measured every 5 mins for 60 mins by fluorescence based analysis; format: tissue-based, Placenta
In short: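 Placental β-hexosaminidase at 10 μunits/mL in 50 mM NaH2PO4, 100 mM NaCl, 0.01% BSA, 0.01% Tween 20, 1 mM DTT, pH 7.4. Compound added before 2 mM substrate, room temperature. Fluorescence ex 355/em 460 nm; inhibition versus enzyme+DMSO (0%) and no-enzyme (100%) wells; IC50 from variable-slope sigmoidal regression.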

[7] = Drug level in C57BL/6J mouse plasma at 30 mg/kg, po after 0.5 hrs by LC/MS-MS analysis; format: ADME, organism-based
In short: (§2)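 Suspension in 0.5% (w/v) methylcellulose dosed orally at 30 mg/kg to C57Bl/6J mice (n = 3). Blood and brain taken at 0.5 and 1 h; plasma by centrifugation, brain homogenized in saline. Acetonitrile deproteinization with internal standard, supernatant diluted in 0.2% formic acid/10 mM ammonium formate (pH 3), LC/MS/MS quantitation.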

[8] = Drug level in C57BL/6J mouse plasma at 30 mg/kg, po after 1 hrs by LC/MS-MS analysis; format: ADME, organism-based; in short: as §2
[9] = Drug level in C57BL/6J mouse brain at 30 mg/kg, po after 0.5 hrs by LC/MS-MS analysis; format: ADME, organism-based; conditions: read-out: Drug uptake; in short: as §2
[10] = Drug level in C57BL/6J mouse brain at 30 mg/kg, po after 1 hrs by LC/MS-MS analysis; format: ADME, organism-based; conditions: read-out: Drug uptake; in short: as §2
[11] = Unbound brain-to-plasma concentration ratio in C57BL/6J mouse at 30 mg/kg, po after 0.5 hrs by equilibrium dialysis; format: ADME, organism-based; conditions: read-out: K(p,uu,brain)
In short: (§3)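 Oral dose of 30 mg/kg in 0.5% methylcellulose to C57Bl/6J mice (n = 3); plasma and brain levels at 0.5 and 1 h by LC/MS/MS. Unbound fractions in plasma and brain by equilibrium dialysis; Kp,uu = (fu,brain × Cbrain)/(fu,plasma × Cplasma).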

[12] = Unbound brain-to-plasma concentration ratio in C57BL/6J mouse at 30 mg/kg, po after 1 hrs by equilibrium dialysis; format: ADME, organism-based; conditions: read-out: K(p,uu,brain); in short: as §3
[13] = Unbound drug level in C57BL/6J mouse plasma at 30 mg/kg, po by equilibrium dialysis method; format: ADME, organism-based
In short: (§4)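 Unbound fraction in mouse plasma and brain determined by equilibrium dialysis, with the fractions used to correct total plasma and brain levels after a 30 mg/kg oral dose in 0.5% methylcellulose.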

[14] = Unbound drug level in C57BL/6J mouse brain at 30 mg/kg, po by equilibrium dialysis method; format: ADME, organism-based; in short: as §4

SMILES: COC1CCN(c2ccnc(NCCc3ccccc3)n2)CC1
- IC50 (Protein O-GlcNAcase [1]): 970 nM

SMILES: CC1CCN(c2ccnc(NC(C)CN3CCN(C)CC3)n2)CC1 (centres undefined)
- inhibition [2]: > 50%
- IC50 (Protein O-GlcNAcase [1]): 41 nM
- inhibition (Homo sapiens): inactive

SMILES: CC1CCN(c2ccnc(NCc3cn(C)cn3)n2)CC1 [TP-040]
- IC50 (Protein O-GlcNAcase [1]): 46 nM
- EC50 (Protein O-GlcNAcase [4]): 450 nM
- Emax [5]: 143%
- IC50 [6]: > 10000 nM
- concentration at 0.5 h [7]: 2800 ng/mL
- concentration at 1 h [8]: 1900 ng/mL
- concentration at 0.5 h [9]: 2700 ng/g
- concentration at 1 h [10]: 2600 ng/g
- Kp uu at 0.5 h [11]: 0.25
- Kp uu at 1 h [12]: 0.36
- fraction unbound [13]: 0.53
- fraction unbound [14]: 0.14

SMILES: c1ccc(CCNc2nccc(N3CCOCC3)n2)cc1
- IC50 (Protein O-GlcNAcase [1]): 4700 nM

SMILES: CC1CCN(c2ccnc(NCCc3ccccn3)n2)CC1
- IC50 (Protein O-GlcNAcase [1]): 360 nM

SMILES: OC1CCN(c2ccnc(NCCc3ccccc3)n2)CC1
- IC50 (Protein O-GlcNAcase [1]): > 10000 nM

SMILES: CN1CCN(c2ccnc(NCCc3ccccc3)n2)CC1 [TP-040n]
- IC50 (Protein O-GlcNAcase [1]): > 10000 nM

Molecules with a lower IC50 (Protein O-GlcNAcase [1]), results first:

- IC50 (Protein O-GlcNAcase [1]): 18 nM
SMILES: CC1CCN(c2ccnc(NCc3cccnc3)n2)CC1

- IC50 (Protein O-GlcNAcase [1]): 24 nM
- inhibition [3]: Active
SMILES: CC1CCN(c2ccnc(NCCc3ccccc3)n2)CC1

- IC50 (Protein O-GlcNAcase [1]): 31 nM
SMILES: CC1CCN(c2ccnc(NCCc3cccnc3)n2)CC1
